Data: ChEMBL document CHEMBL1139079, “Synthesis and HIV-1 integrase inhibitory activity of spiroundecane(ene) derivatives” (Bioorg Med Chem Lett, 2007)
Active and inactive are the calls of the source. The calls are words filed in the database; no cut-off is given here.

Columns and labels:
[1] = molecular target: Human immunodeficiency virus type 1 integrase (Human immunodeficiency virus 1) (UniProt Q7ZJM1); assay: (§1) Inhibition of recombinant HIV1 integrase strand transfer activity
Outline: (§2)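 Recombinant HIV-1 integrase with a 21 bp duplex substrate, 5'-[32P]-labelled. 3'-processing read as release of the terminal dinucleotide; strand transfer read as DNA products longer than the starting substrate. Products resolved by PAGE. IC50 given as mean and standard deviation of at least three independent experiments.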

[2] = molecular target: Human immunodeficiency virus type 1 integrase (Human immunodeficiency virus 1) (UniProt Q7ZJM1); assay: (§3) Inhibition of recombinant HIV1 integrase 3'-end processing activity; outline: as §2
[3] = Cytotoxicity against MT2 cells; type: cell-based; conditions: human
[4] = molecular target: T1, Human immunodeficiency virus type 1 integrase (Human immunodeficiency virus 1, UniProt Q7ZJM1); assay: as §1; outline: as §2
[5] = molecular target: T1, Human immunodeficiency virus type 1 integrase; assay: as §3; outline: as §2
[6] = molecular target: T1, Human immunodeficiency virus type 1 integrase; assay: Inhibition of recombinant HIV1 integrase mediated-disintegration activity
Outline: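 Reverse of strand transfer, run with recombinant HIV-1 integrase on a Y-oligomer substrate carrying a 5'-[32P] label. Cleavage of the 34-mer strand releases a radiolabelled 19-bp oligonucleotide, which was detected by PAGE after reactions over a range of drug concentrations. IC50 derived from the gel analysis.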

Human immunodeficiency virus type 1 integrase (Human immunodeficiency virus 1), sequence (Q7ZJM1 as listed by the source): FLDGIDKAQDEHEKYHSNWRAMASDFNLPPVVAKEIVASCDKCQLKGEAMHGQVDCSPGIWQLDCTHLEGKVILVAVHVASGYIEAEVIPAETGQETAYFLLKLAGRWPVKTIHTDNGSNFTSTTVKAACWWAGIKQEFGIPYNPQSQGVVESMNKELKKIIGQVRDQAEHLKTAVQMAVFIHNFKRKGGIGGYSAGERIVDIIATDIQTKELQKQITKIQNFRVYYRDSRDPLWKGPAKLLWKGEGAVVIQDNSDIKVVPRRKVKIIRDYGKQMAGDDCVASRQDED
T1 sequence (Q7ZJM1 whole entry): as the sequence (Q7ZJM1 as listed by the source) above

Compound | Activity [1] | Activity [2] | CC50 [3] | IC50 [4] | IC50 [5] | IC50 [6]
COc1ccc([C@@H]2CC(=O)C[C@H](c3ccco3)C23C(=O)OC(C)(C)OC3=O)c(C)c1 | inactive | inactive | > 111 µM | – | – | –
COc1ccc([C@@H]2CC(=O)C[C@H](c3ccco3)C23C(=O)OC(C)(C)OC3=O)cc1O | inactive | inactive | > 111 µM | – | – | –
CC1(C)OC(=O)C2(C(=O)O1)[C@@H](c1ccco1)CC(=O)C[C@H]2c1ccccc1 | – | – | > 111 µM | 132 µM | 141 µM | –
COc1ccc([C@H]2CC(=O)CCC23C(=O)OC(C)(C)OC3=O)cc1 | – | – | > 111 µM | 97.5 µM | 142 µM | –
CC1(C)OC(=O)C2(C(=O)O1)[C@@H](c1ccco1)CC(=O)C[C@H]2c1c[nH]c2ccccc12 | – | – | > 111 µM | 9.6 µM | 11.1 µM | 19.2 µM
CC1(C)OC(=O)C2(C(=O)O1)[C@@H](c1ccco1)CC(=O)C[C@H]2c1ccc(F)cc1 | inactive | inactive | > 111 µM | – | – | –
CCOC(=O)C1=C(O)CCC2(C(=O)OC(C)(C)OC2=O)[C@H]1c1ccccc1OC | – | inactive | > 111 µM | 281 µM | – | –
COc1ccc([C@@H]2CC(=O)C[C@H](c3ccco3)C23C(=O)OC(C)(C)OC3=O)cc1 | – | – | > 111 µM | 36.3 µM | 130 µM | –
CC1(C)OC(=O)C2(C(=O)O1)[C@@H](c1ccco1)CC(=O)C[C@H]2c1ccccc1Cl | inactive | inactive | > 111 µM | – | – | –
CC1(C)OC(=O)C2(C(=O)O1)[C@@H](c1ccco1)CC(=O)C[C@H]2c1ccc(Br)cc1 | inactive | inactive | > 111 µM | – | – | –
COc1cccc([C@@H]2CC(=O)C[C@H](c3ccco3)C23C(=O)OC(C)(C)OC3=O)c1OC | – | – | > 111 µM | 44.2 µM | 44.8 µM | –
CC1(C)OC(=O)C2(C(=O)O1)[C@@H](c1ccco1)CC(=O)C[C@H]2c1ccco1 | – | – | > 111 µM | 17.6 µM | 32.9 µM | 81.4 µM
COc1ccc([C@@H]2CC(=O)C[C@H](c3ccccc3OC)C23C(=O)OC(C)(C)OC3=O)cc1O | inactive | inactive | > 111 µM | – | – | –
COc1ccc([C@@H]2CC(=O)C[C@H](c3ccco3)C23C(=O)OC(C)(C)OC3=O)cc1OC | – | – | > 111 µM | 91.5 µM | 111 µM | –
CCOC(=O)C1=C(O)CCC2(C(=O)OC(C)(C)OC2=O)[C@H]1c1ccco1 | – | – | > 111 µM | 43.8 µM | 67.8 µM | 213 µM
